In ChEMBL document CHEMBL1933017, “Synthesis and biological evaluation of some thiazolidinones as antimicrobial agents” (2012):
In brackets after ≈: the same amount, converted by molar mass.

Tests used:
Proteus vulgaris [1] = assay: Antibacterial activity against Proteus vulgaris at 100 ug/disc after 24 hrs by disc diffusion method; format: functional; conditions: read-out: DIZ
Summary of the method: (§1)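 Paper disc diffusion on autoclaved Mueller-Hinton agar poured 5 mm deep. Agar was swab-inoculated with 10⁵ CFU/mL suspension (0.5 McFarland). Discs 6.25 mm across were soaked in compound solution in DMSO (3.12–100 µg/mL) and plates incubated 24 h at (37 ± 1) °C. Read-out was inhibition zone (mm). DMSO control disc; ciprofloxacin or ketoconazole reference, 100 µg/disc. Mean of three independent experiments.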

Shigella flexneri [2] = assay: Antibacterial activity against Shigella flexneri at 100 ug/disc after 24 hrs by disc diffusion method; format: functional; conditions: read-out: DIZ; summary of the method: as §1
Staphylococcus aureus [3] = assay: Antibacterial activity against Staphylococcus aureus after 24 hrs by agar streak dilution method; format: functional
Summary of the method: (§2)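 MIC by agar streak dilution. Graded amounts of DMSO stock (100 μg/mL) were mixed into molten sterile nutrient agar and poured 4–5 mm deep. Serial concentrations spanned 3.12–100 µg/mL. Plates were inoculated with about 10⁵ CFU/mL of bacterial suspension and incubated at (37 ± 1) °C for 24 h. Each value is the mean of three independent experiments.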

Bacillus cereus [4] = assay: Antibacterial activity against Bacillus cereus after 24 hrs by agar streak dilution method; format: functional; summary of the method: as §2
Escherichia coli [5] = assay: Antibacterial activity against Escherichia coli after 24 hrs by agar streak dilution method; format: functional; summary of the method: as §2
Pseudomonas aeruginosa [6] = assay: Antibacterial activity against Pseudomonas aeruginosa […] after 24 hrs by agar streak dilution method; format: functional
Klebsiella pneumoniae [7] = assay: Antibacterial activity against Klebsiella pneumoniae […] after 24 hrs by agar streak dilution method; format: functional
Salmonella typhi [8] = assay: Antibacterial activity against Salmonella Typhi after 24 hrs by agar streak dilution method; format: functional, Salmonella enterica subsp. enterica serovar Typhi; conditions: Salmonella enterica
Summary of the method: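 Agar streak dilution: DMSO stock (100 µg/mL) graded into molten sterile nutrient agar, poured 4–5 mm deep and solidified. Plates carry serial dilutions spanning 3.12–100 µg/mL. Applied ~10⁵ CFU/mL suspension, then incubated 24 h at (37 ± 1) °C. MIC read as the lowest inhibitory concentration; each value is the mean of three independent experiments.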

Proteus vulgaris [9] = assay: Antibacterial activity against Proteus vulgaris after 24 hrs by agar streak dilution method; format: functional; summary of the method: as §2
Shigella flexneri [10] = assay: Antibacterial activity against Shigella flexneri after 24 hrs by agar streak dilution method; format: functional; summary of the method: as §2
Aspergillus niger [11] = assay: Antifungal activity against Aspergillus niger after 48 hrs by agar streak dilution method; format: functional
Summary of the method: (§3)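 Fungal MIC by agar streak dilution on Sabouraud dextrose agar, poured 4–5 mm deep. Compound from a DMSO stock (100 μg/mL) was incorporated at serial concentrations of 3.12–100 µg/mL. Plates were inoculated with about 10⁵ CFU/mL of suspension and incubated at (37 ± 1) °C for 48 h. Each value is the mean of three independent experiments.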

Aspergillus fumigatus [12] = assay: Antifungal activity against Aspergillus fumigatus after 48 hrs by agar streak dilution method; format: functional; summary of the method: as §3
Aspergillus clavatus [13] = assay: Antifungal activity against Aspergillus clavatus after 48 hrs by agar streak dilution method; format: functional; summary of the method: as §3
Candida albicans [14] = assay: Antifungal activity against Candida albicans after 48 hrs by agar streak dilution method; format: functional; summary of the method: as §3
Aspergillus niger [15] = assay: Antifungal activity against Aspergillus niger at 100 ug/disc after 24 hrs by disc diffusion method; format: functional; conditions: read-out: DIZ; summary of the method: as §1
Aspergillus fumigatus [16] = assay: Antifungal activity against Aspergillus fumigatus at 100 ug/disc after 24 hrs by disc diffusion method; format: functional; conditions: read-out: DIZ; summary of the method: as §1
Aspergillus clavatus [17] = assay: Antifungal activity against Aspergillus clavatus at 100 ug/disc after 24 hrs by disc diffusion method; format: functional; conditions: read-out: DIZ; summary of the method: as §1
Candida albicans [18] = assay: Antifungal activity against Candida albicans at 100 ug/disc after 24 hrs by disc diffusion method; format: functional; conditions: read-out: DIZ; summary of the method: as §1
Staphylococcus aureus [19] = assay: Antibacterial activity against Staphylococcus aureus at 100 ug/disc after 24 hrs by disc diffusion method; format: functional; conditions: read-out: DIZ; summary of the method: as §1
Bacillus cereus [20] = assay: Antibacterial activity against Bacillus cereus at 100 ug/disc after 24 hrs by disc diffusion method; format: functional; conditions: read-out: DIZ; summary of the method: as §1
Escherichia coli [21] = assay: Antibacterial activity against Escherichia coli at 100 ug/disc after 24 hrs by disc diffusion method; format: functional; conditions: read-out: DIZ; summary of the method: as §1
Pseudomonas aeruginosa [22] = assay: Antibacterial activity against Pseudomonas aeruginosa at 100 ug/disc after 24 hrs by disc diffusion method; format: functional; conditions: read-out: DIZ; summary of the method: as §1
Klebsiella pneumoniae [23] = assay: Antibacterial activity against Klebsiella pneumoniae at 100 ug/disc after 24 hrs by disc diffusion method; format: functional; conditions: read-out: DIZ; summary of the method: as §1
Salmonella typhi [24] = assay: Antibacterial activity against Salmonella Typhi at 100 ug/disc after 24 hrs by disc diffusion method; format: functional, Salmonella enterica subsp. enterica serovar Typhi; conditions: Salmonella enterica, read-out: DIZ
Summary of the method: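 Paper disc diffusion on Mueller-Hinton agar poured 5 mm deep; 10⁵ CFU/mL suspension (0.5 McFarland) swabbed over surface. 6.25 mm filter paper discs soaked in compound in DMSO, incubated 24 h at (37 ± 1) °C; inhibition zone diameter in mm. DMSO disc as blank; ciprofloxacin 100 µg/disc as reference. Mean of three independent experiments.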

Structure (SMILES) | zone of inhibition at 100 µg/disc (Proteus vulgaris [1]) [mm] | zone of inhibition at 100 µg/disc (Shigella flexneri [2]) [mm] | MIC (Staphylococcus aureus [3]) [µg/mL] | MIC (Bacillus cereus [4]) [µg/mL] | MIC (Escherichia coli [5]) [µg/mL] | MIC (Pseudomonas aeruginosa [6]) [µg/mL] | MIC (Klebsiella pneumoniae [7]) [µg/mL] | MIC (Salmonella typhi [8]) [µg/mL] | MIC (Proteus vulgaris [9]) [µg/mL] | MIC (Shigella flexneri [10]) [µg/mL] | MIC (Aspergillus niger [11]) [µg/mL] | MIC (Aspergillus fumigatus [12]) [µg/mL] | MIC (Aspergillus clavatus [13]) [µg/mL] | MIC (Candida albicans [14]) [µg/mL] | zone of inhibition at 100 µg/disc (Aspergillus niger [15]) [mm] | zone of inhibition at 100 µg/disc (Aspergillus fumigatus [16]) [mm] | zone of inhibition at 100 µg/disc (Aspergillus clavatus [17]) [mm] | zone of inhibition at 100 µg/disc (Candida albicans [18]) [mm] | zone of inhibition at 100 µg/disc (Staphylococcus aureus [19]) [mm] | zone of inhibition at 100 µg/disc (Bacillus cereus [20]) [mm] | further results
CCN1CCN(CC2SC(c3ccccc3Br)N(c3ccc(Nc4nc(Oc5cc(=O)n(C)c6ccccc56)nc(N(C)C)n4)cc3)C2=O)CC1 (stereo unspecified) | 15 | 11 | 100 (≈ 130 µM) | 100 (≈ 130 µM) | 100 (≈ 130 µM) | 100 (≈ 130 µM) | 100 (≈ 130 µM) | 100 (≈ 130 µM) | 100 (≈ 130 µM) | 100 (≈ 130 µM) | 100 (≈ 130 µM) | 100 (≈ 130 µM) | 100 (≈ 130 µM) | 100 (≈ 130 µM) | < 10 | < 10 | 13 | < 10 | < 10 | 13 | zone of inhibition at 100 µg/disc (Escherichia coli [21]): < 10 mm; zone of inhibition at 100 µg/disc (Pseudomonas aeruginosa [22]): 14 mm; zone of inhibition at 100 µg/disc (Klebsiella pneumoniae [23]): 12 mm; zone of inhibition at 100 µg/disc (Salmonella typhi [24]): 12 mm
CCN1CCN(CC2SC(c3ccccc3C(=O)O)N(c3ccc(Nc4nc(Oc5cc(=O)n(C)c6ccccc56)nc(N(C)C)n4)cc3)C2=O)CC1 (stereo unspecified) | 12 | 15 | 100 (≈ 136 µM) | 50 (≈ 67.9 µM) | 50 (≈ 67.9 µM) | 100 (≈ 136 µM) | 50 (≈ 67.9 µM) | 100 (≈ 136 µM) | 100 (≈ 136 µM) | 100 (≈ 136 µM) | 100 (≈ 136 µM) | 100 (≈ 136 µM) | 100 (≈ 136 µM) | 100 (≈ 136 µM) | 15 | 11 | 17 | 17 | 21 | 21 | zone of inhibition at 100 µg/disc (Escherichia coli [21]): 18 mm; zone of inhibition at 100 µg/disc (Pseudomonas aeruginosa [22]): 13 mm; zone of inhibition at 100 µg/disc (Klebsiella pneumoniae [23]): 16 mm; zone of inhibition at 100 µg/disc (Salmonella typhi [24]): 13 mm
CCN1CCN(CC2SC(c3ccc(C(=O)O)cc3)N(c3ccc(Nc4nc(Oc5cc(=O)n(C)c6ccccc56)nc(N(C)C)n4)cc3)C2=O)CC1 (stereo unspecified) | 25 | 27 | 25 (≈ 34 µM) | 12.5 (≈ 17 µM) | 6.25 (≈ 8.49 µM) | 25 (≈ 34 µM) | 12.5 (≈ 17 µM) | 50 (≈ 67.9 µM) | 12.5 (≈ 17 µM) | 6.25 (≈ 8.49 µM) | 25 (≈ 34 µM) | 50 (≈ 67.9 µM) | 50 (≈ 67.9 µM) | 100 (≈ 136 µM) | 27 | 20 | 23 | 25 | 26 | 23 | zone of inhibition at 100 µg/disc (Escherichia coli [21]): 27 mm; zone of inhibition at 100 µg/disc (Pseudomonas aeruginosa [22]): 22 mm; zone of inhibition at 100 µg/disc (Klebsiella pneumoniae [23]): 26 mm; zone of inhibition at 100 µg/disc (Salmonella typhi [24]): 22 mm
CCN1CCN(CC2SC(c3ccc(OC)cc3)N(c3ccc(Nc4nc(Oc5cc(=O)n(C)c6ccccc56)nc(N(C)C)n4)cc3)C2=O)CC1 (stereo unspecified) | 21 | 26 | 6.25 (≈ 8.66 µM) | 6.25 (≈ 8.66 µM) | 6.25 (≈ 8.66 µM) | 12.5 (≈ 17.3 µM) | 25 (≈ 34.6 µM) | 6.25 (≈ 8.66 µM) | 50 (≈ 69.3 µM) | 6.25 (≈ 8.66 µM) | 12.5 (≈ 17.3 µM) | 12.5 (≈ 17.3 µM) | 12.5 (≈ 17.3 µM) | 12.5 (≈ 17.3 µM) | 25 | 27 | 24 | 26 | 28 | 27 | zone of inhibition at 100 µg/disc (Escherichia coli [21]): 27 mm; zone of inhibition at 100 µg/disc (Pseudomonas aeruginosa [22]): 25 mm; zone of inhibition at 100 µg/disc (Klebsiella pneumoniae [23]): 25 mm; zone of inhibition at 100 µg/disc (Salmonella typhi [24]): 26 mm
